The text below walks through data of ChEMBL document CHEMBL1649550, “Antibacterial properties and mode of action of a short acyl-lysyl oligomer” (2009).

Activity calls are given as the source filed them. The rule behind the calls is not given here.

In the test the test system is Staphylococcus aureus. The test can be described thus: Antibacterial activity against Staphylococcus aureus ATCC 29213 assessed as disruption of plasma membrane permeability at 4 times MIC by ethidium bromide uptake assay. It is filed as functional, organism-based. An outline of the steps:
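S. aureus grown overnight in LB at 37°C to OD620 of 1, washed twice in PBS and resuspended in PBS with 0.5% glucose, then 10 min at 37°C. Cells added to EtBr (final 1.0 μg/ml) with compound (serial twofold concentrations), Triton 0.01% final, or antibiotic at 4× MIC. Fluorescence followed over time (ex 530, em 645 nm).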

On to `O=C(O)c1cn(C2CC2)c2cc(N3CCNCC3)c(F)cc2c1=O`, for which the result was inactive.

Regarding `CN(C)[C@@H]1C(O)=C(C(N)=O)C(=O)[C@@]2(O)C(O)=C3C(=O)c4c(O)cccc4[C@@](C)(O)[C@H]3C[C@@H]12`, the result was inactive.

As to GENTAMICIN, the outcome was inactive.
